≈ marks a conversion by molar mass, not a printed value.
Key:
Mus musculus [1] = test: Toxicity in Swiss mouse allografted with Swiss mouse EAC cells assessed as body weight at 22 mg/kg, ip administered for 5 days measured on day 5 post last dose (reference value: 27.1 g); format: organism-based; conditions: in vivo, 120 h
Mus musculus [2] = test: Toxicity in Swiss mouse allografted with Swiss mouse EAC cells assessed as body weight at 22 mg/kg, ip measured on day 1 (reference value: 26.2 g); format: organism-based; conditions: in vivo
Mus musculus [3] = test: Toxicity in Swiss mouse allografted with Swiss mouse EAC cells assessed as body weight at 22 mg/kg, ip administered for 9 days measured on day 9 post last dose (reference value: 27.9 g); format: organism-based; conditions: in vivo, 216 h
Mus musculus [4] = test: Toxicity in Swiss mouse allografted with Swiss mouse EAC cells assessed as body weight at 22 mg/kg, ip administered for 13 days measured on day 13 post last dose (reference value: 28.7 g); format: organism-based; conditions: in vivo, 312 h
Ehrlich = test: Antitumor activity against Swiss mouse EAC cells allografted in Swiss mouse assessed as tumor growth inhibition at 22 mg/kg, ip administered for 13 days measured on day 13 post last dose relative to control; format: functional; conditions: 312 h, read-out: TGI
Mus musculus [5] = test: Toxicity in Swiss mouse allografted with Swiss mouse EAC cells assessed as mortality at 22 mg/kg, ip administered for 9 to 13 days; format: organism-based; conditions: in vivo
[6] = Plasma concentration in BALB/c mouse at 2.5 mg/kg, iv at […] by LC/MS-MS analysis; format: ADME, organism-based
[7] = Plasma concentration in BALB/c mouse at 2.5 mg/kg, iv at 0.25 hrs by LC/MS-MS analysis; format: ADME, organism-based
[8] = Plasma concentration in BALB/c mouse at 5 mg/kg, ip at 0.25 hrs by LC/MS-MS analysis; format: ADME, organism-based
[9] = Plasma concentration in BALB/c mouse at 2.5 mg/kg, iv at 0.5 hrs by LC/MS-MS analysis; format: ADME, organism-based
[10] = Plasma concentration in BALB/c mouse at 5 mg/kg, ip at 0.5 hrs by LC/MS-MS analysis; format: ADME, organism-based
[11] = Plasma concentration in BALB/c mouse at 2.5 mg/kg, iv at 1 hr by LC/MS-MS analysis; format: ADME, organism-based
[12] = Plasma concentration in BALB/c mouse at 5 mg/kg, ip at 1 hr by LC/MS-MS analysis; format: ADME, organism-based
[13] = Plasma concentration in BALB/c mouse at 2.5 mg/kg, iv at 2 hrs by LC/MS-MS analysis; format: ADME, organism-based
[14] = Plasma concentration in BALB/c mouse at 5 mg/kg, ip at 2 hrs by LC/MS-MS analysis; format: ADME, organism-based
[15] = Plasma concentration in BALB/c mouse at 5 mg/kg, ip at 4 hrs by LC/MS-MS analysis; format: ADME, organism-based
[16] = Initial concentration in BALB/c mouse at 2.5 mg/kg, iv by LC/MS-MS analysis; format: ADME, organism-based; conditions: in vivo
[17] = AUC (0 to t) in BALB/c mouse at 2.5 mg/kg, iv by LC/MS-MS analysis; format: ADME, organism-based; conditions: in vivo
[18] = AUC (0 to t) in BALB/c mouse at 5 mg/kg, ip by LC/MS-MS analysis; format: ADME, organism-based; conditions: in vivo
[19] = Half life in BALB/c mouse at 2.5 mg/kg, iv by LC/MS-MS analysis; format: ADME, organism-based; conditions: in vivo
Mus musculus [20] = test: Half life in BALB/c mouse at 5 mg/kg, ip by LC/MS-MS analysis; format: ADME, organism-based; conditions: in vivo
[21] = Volume of distribution in BALB/c mouse at 2.5 mg/kg, iv by LC/MS-MS analysis; format: ADME, organism-based; conditions: in vivo
Mus musculus [22] = test: Volume of distribution in BALB/c mouse at 5 mg/kg, ip by LC/MS-MS analysis; format: ADME, organism-based; conditions: in vivo
[23] = Clearance in BALB/c mouse at 2.5 mg/kg, iv by LC/MS-MS analysis; format: ADME, organism-based; conditions: in vivo
Mus musculus [24] = test: Clearance in BALB/c mouse at 5 mg/kg, ip by LC/MS-MS analysis; format: ADME, organism-based; conditions: in vivo
[25] = AUC (0 to infinity) in BALB/c mouse at 2.5 mg/kg, iv by LC/MS-MS analysis; format: ADME, organism-based; set-up: dose 2.5 mg/kg, time infinity, route intravenous; conditions: in vivo
Mus musculus [26] = test: AUC (0 to infinity) in BALB/c mouse at 5 mg/kg, ip by LC/MS-MS analysis; format: ADME, organism-based; set-up: dose 5 mg/kg, route intraperitoneal, time infinity; conditions: in vivo
4T1 [27] = test: Antitumor activity against mouse 4T1 cells allografted in iv dosed Balb/C mouse assessed as tumor growth inhibition administered every 3 days for 21 days measured 2 times for every week during dosing; format: functional, organism-based
Method in brief: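 4T1 cells were grown in RPMI-1640 with 10% FBS, pyruvate and NEAA at 37 °C and 5% CO2. Female Balb/C mice received 1×10^6 cells into the second mammary fat pad. At about 100 mm3, mice were grouped five per group and dosed by tail vein in 200 µL (PBS diluent) every three days for 21 days. Tumor volume (L×B²/2, caliper) and body weight were taken twice weekly. The experiment was repeated twice.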

HCT-116 = test: Antiproliferative activity against human HCT116 cells after 72 hrs by SRB assay; conditions: HCT-116, 72 h
CDK9/cyclin T1 = CDK9/cyclin T1 (Homo sapiens, UniProt P50750); format: protein-complex assay
Chain of CDK9/cyclin T1 (O60563 whole entry): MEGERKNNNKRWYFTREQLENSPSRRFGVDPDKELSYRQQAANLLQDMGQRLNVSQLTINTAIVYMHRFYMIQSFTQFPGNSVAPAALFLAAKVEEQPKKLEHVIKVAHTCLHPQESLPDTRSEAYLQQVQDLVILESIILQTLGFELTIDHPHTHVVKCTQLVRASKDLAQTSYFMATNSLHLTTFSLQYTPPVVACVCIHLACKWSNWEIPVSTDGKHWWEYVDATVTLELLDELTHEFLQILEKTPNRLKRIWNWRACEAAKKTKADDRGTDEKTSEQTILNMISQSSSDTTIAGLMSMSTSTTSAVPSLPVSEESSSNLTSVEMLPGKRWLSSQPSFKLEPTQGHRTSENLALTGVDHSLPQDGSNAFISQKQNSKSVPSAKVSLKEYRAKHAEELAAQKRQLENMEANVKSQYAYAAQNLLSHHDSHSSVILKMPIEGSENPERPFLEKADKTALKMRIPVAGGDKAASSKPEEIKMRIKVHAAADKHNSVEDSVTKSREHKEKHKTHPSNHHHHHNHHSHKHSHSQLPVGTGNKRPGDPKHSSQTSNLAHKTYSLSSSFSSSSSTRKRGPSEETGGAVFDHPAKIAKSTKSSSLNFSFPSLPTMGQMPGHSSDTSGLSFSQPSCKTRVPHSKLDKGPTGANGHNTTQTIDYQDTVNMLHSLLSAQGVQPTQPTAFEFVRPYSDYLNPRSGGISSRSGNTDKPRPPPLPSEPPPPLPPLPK
Chain of CDK9/cyclin T1 (P50750 whole entry): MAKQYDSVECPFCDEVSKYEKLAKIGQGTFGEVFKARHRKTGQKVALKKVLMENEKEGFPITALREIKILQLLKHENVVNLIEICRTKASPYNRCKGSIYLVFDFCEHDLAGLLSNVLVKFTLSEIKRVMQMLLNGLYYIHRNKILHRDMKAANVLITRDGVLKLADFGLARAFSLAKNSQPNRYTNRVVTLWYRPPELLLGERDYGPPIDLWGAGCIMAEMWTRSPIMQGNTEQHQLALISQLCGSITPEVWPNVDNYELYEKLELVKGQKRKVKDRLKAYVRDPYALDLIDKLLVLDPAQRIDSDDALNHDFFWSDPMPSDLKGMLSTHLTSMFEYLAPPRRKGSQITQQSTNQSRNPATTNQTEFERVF

[28] = Thermodynamic equilibrium solubility of the compound in water
[29] = Thermodynamic equilibrium solubility of the compound in PBS
[30] = Thermodynamic equilibrium solubility of the compound in SGF
[31] = Thermodynamic equilibrium solubility of the compound in SIF
[32] = Plasma concentration in BALB/c mouse at 2.5 mg/kg, iv at 4 hrs by LC/MS-MS analysis; format: ADME, organism-based
MDA-MB-231 = test: Antiproliferative activity against human MDA-MB-231 cells
MDA-MB-468 = test: Antiproliferative activity against human MDA-MB-468 cells
T47D = test: Antiproliferative activity against human T47D cells after 72 hrs by SRB assay
BT-549 = test: Antiproliferative activity against human BT549 cells
MCF7 = test: Antiproliferative activity against human MCF7 cells
4T1 [33] = test: Antiproliferative activity against mouse 4T1 cells after 24 hrs by MTT assay; conditions: 4T1, 24 h
[34] = Antiproliferative activity against HEK cells; conditions: Homo sapiens, HEK293
SH-SY5Y = test: Antiproliferative activity against human SH-SY5Y cells after 24 hrs by MTT assay; format: functional, cell-based
CDK2/Cyclin A2 = CDK2/Cyclin A2 (Homo sapiens, UniProt P24941); test: Inhibition of CDK2/cyclin A (unknown origin) using histone H1 as substrate after 30 mins in presence of [33P]-gamma-ATP; format: protein-complex assay
[35] = target: CDK2/Cyclin A2 (Homo sapiens) (UniProt P24941+P20248); conditions: at 500 nM
[36] = target: CDK9/cyclin T1 (Homo sapiens) (UniProt O60563+P50750); conditions: at 500 nM

Compound: O=c1[nH]cc(F)c(=O)[nH]1 [FLUOROURACIL]
- Activity (Mus musculus [1]): 25 g
- Activity (Mus musculus [2]): 26 g
- Activity (Mus musculus [3]): 24.57 g
- Activity (Mus musculus [4]): 24.85 g
- inhibition in vivo at 22 mg/kg (Ehrlich): 50.4%
- Activity (Mus musculus [5]): Non-Toxic

Compound: Nc1nccc(-c2c[nH]c3ncc(-c4ccc(F)cc4)cc23)n1
- concentration at […] [6]: 797 ng/mL
- concentration at 0.25 h [7]: 311 ng/mL
- concentration at 0.25 h [8]: 162 ng/mL
- concentration at 0.5 h [9]: 168 ng/mL
- concentration at 0.5 h [10]: 73 ng/mL
- concentration at 1 h [11]: 132 ng/mL
- concentration at 1 h [12]: 61.6 ng/mL
- concentration at 2 h [13]: 99.6 ng/mL
- concentration at 2 h [14]: 59.1 ng/mL
- concentration at 4 h [15]: 40.7 ng/mL
- C0 [16]: 1470 ng/mL
- AUC(0-t) [17]: 437 ng·h/mL
- AUC(0-t) [18]: 244 ng·h/mL
- half-life [19]: 2.5 h
- t1/2 (Mus musculus [20]): 4.4 h
- Vd [21]: 11.3 L/kg
- Vd (Mus musculus [22]): 63.6 L/kg
- clearance [23]: 51.7 mL/min/kg
- CL (Mus musculus [24]): 15 mL/min/kg
- AUC(0-inf) [25]: 795 ng·h/mL
- AUC (Mus musculus [26]): 504.3 ng·h/mL
- TGI (4T1 [27]): Dose-dependent effect

Compound: Nc1nccc(-c2c[nH]c3ncccc23)n1 [MERIOLIN 1]
- IC50 (HCT-116): 1800 nM
- IC50 (CDK9/cyclin T1): 30 nM
- solubility thermodynamic [28]: 95.8 µg/mL (≈ 454 µM)
- solubility thermodynamic [29]: 89 µg/mL (≈ 421 µM)
- solubility thermodynamic [30]: 352 µg/mL (≈ 1670 µM)
- solubility thermodynamic [31]: 87.7 µg/mL (≈ 415 µM)
- concentration at […] [6]: 167 ng/mL
- concentration at 0.25 h [7]: 34.1 ng/mL
- concentration at 0.5 h [9]: 12.6 ng/mL
- concentration at 1 h [11]: 4.5 ng/mL
- concentration at 2 h [13]: 1 ng/mL
- concentration at 4 h [32]: 0.8 ng/mL
- C0 [16]: 230 ng/mL
- AUC(0-t) [17]: 46.2 ng·h/mL
- half-life [19]: 0.47 h
- Vd [21]: 36.5 L/kg
- clearance [23]: 897 mL/min/kg
- AUC(0-inf) [25]: 46.9 ng·h/mL
- IC50 (MDA-MB-231): 6000 nM
- IC50 (MDA-MB-468): 13000 nM
- IC50 (T47D): 8000 nM
- IC50 (BT-549): 7000 nM
- IC50 (MCF7): 6000 nM
- IC50 (4T1 [33]): 2500 nM
- IC50 [34]: 36000 nM

Compound: Nc1nccc(-c2c[nH]c3ncc(-c4ccoc4)cc23)n1
- IC50 (HCT-116): 700 nM
- IC50 (SH-SY5Y): 900 nM
- solubility thermodynamic [28]: 20 µg/mL (≈ 72.1 µM)
- solubility thermodynamic [29]: 10 µg/mL (≈ 36.1 µM)
- solubility thermodynamic [30]: 800 µg/mL (≈ 2890 µM)
- solubility thermodynamic [31]: 1 µg/mL (≈ 3.61 µM)

Compound: c1ccc(CCNc2nccc(-c3c[nH]c4ncccc34)n2)cc1
- IC50 (HCT-116): 560 nM
- IC50 (CDK2/Cyclin A2): 10 nM
- IC50 (CDK9/cyclin T1): 20 nM
- solubility thermodynamic [28]: < 5 µg/mL
- solubility thermodynamic [29]: < 5 µg/mL
- solubility thermodynamic [30]: 1500 µg/mL (≈ 4760 µM)
- solubility thermodynamic [31]: > 5 µg/mL
- inhibition [35]: 92.5%
- inhibition [36]: 92.4%

Compound: Nc1nccc(-c2c[nH]c3ncc(-c4cccnc4)cc23)n1
- IC50 (HCT-116): 700 nM
- IC50 (SH-SY5Y): 1000 nM
- solubility thermodynamic [28]: 80 µg/mL (≈ 277 µM)
- solubility thermodynamic [29]: 200 µg/mL (≈ 694 µM)
- solubility thermodynamic [30]: 800 µg/mL (≈ 2770 µM)
- solubility thermodynamic [31]: 1 µg/mL (≈ 3.47 µM)

Compound: Nc1nccc(-c2c[nH]c3ncc(-c4ccc(Cl)cc4)cc23)n1
- IC50 (HCT-116): 500 nM
- IC50 (SH-SY5Y): 900 nM
- solubility thermodynamic [28]: 57.4 µg/mL (≈ 178 µM)
- solubility thermodynamic [29]: 120 µg/mL (≈ 373 µM)
- solubility thermodynamic [30]: 74.4 µg/mL (≈ 231 µM)
- solubility thermodynamic [31]: 113 µg/mL (≈ 352 µM)
